Square brackets hold non-standard residues; d marks the D form. Peptide text beside a SMILES is read from it. * marks the point of attachment. Tyr(Nα,Nα-allyl2) = C=CCN(CC=C)[C@@H](Cc1ccc(O)cc1)C(=O)*; Aib = CC(C)(N)C(=O)O
Tests used:
[1] = biological target: Mu-type opioid receptor (Bos taurus) (UniProt P79350); assay: Evaluation for the ability of mu opioid to protect the [3H]DAMGO binding site from alkylation
Mu-type opioid receptor = Mu-type opioid receptor (Bos taurus, UniProt P79350); assay: Evaluation for the inhibition of mu opioid binding to bovine striatal membranes by the affinity ligand 0.25 nM [3H]DAMGO radiolabeled opioid; design: species or system Striatum, Membrane
Chain of Mu-type opioid receptor (P79350 whole entry): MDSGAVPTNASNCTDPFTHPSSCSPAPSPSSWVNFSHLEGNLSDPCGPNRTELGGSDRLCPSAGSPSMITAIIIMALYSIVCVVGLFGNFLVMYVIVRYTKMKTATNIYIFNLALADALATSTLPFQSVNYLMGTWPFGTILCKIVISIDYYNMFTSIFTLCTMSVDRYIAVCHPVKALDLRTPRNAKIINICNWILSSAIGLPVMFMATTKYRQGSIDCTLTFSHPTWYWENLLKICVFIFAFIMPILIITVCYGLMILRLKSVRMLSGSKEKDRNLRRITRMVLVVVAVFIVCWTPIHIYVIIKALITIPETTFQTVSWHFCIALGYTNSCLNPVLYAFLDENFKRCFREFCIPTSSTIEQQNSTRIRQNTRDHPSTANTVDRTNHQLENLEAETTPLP
Procedure, shortened: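 Competition binding on bovine striatal membranes: twelve compound concentrations with radioligand in 1 mL of 50 mM Tris-HCl pH 7.5 at 25 °C, with 5 mM MgCl2 and 0.1 mM PMSF. Incubation was 60 min for [3H]DAMGO and [3H]U69,593 and 4 h for [3H]pCl-DPDPE. […] Filtration used PEI-soaked filters for the κ and δ ligands. Mean IC50 ± SE, three experiments.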

[2] = biological target: Mu-type opioid receptor (Bos taurus) (UniProt P79350); assay: Effect of DTT on Wash-Resistant Inhibition of [3H]DAMGO at 10 nM of the compound
Procedure, shortened: (§1)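 They were then given 40 mM DTT for 10 min at 4 °C in 2 mL of 50 mM Tris-HCl pH 7.5, followed by four centrifugal washes. […] Results are % of control without ligand or DTT; mean ± SE, three experiments in triplicate.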

[3] = biological target: Mu-type opioid receptor (Bos taurus) (UniProt P79350); assay: Evaluation for the ability of mu opioids to protect the [3H]DAMGO binding site from alkylation
Procedure, shortened: (§2)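 Protection assay on TPCK-pretreated calf striatal membranes. Membranes were preincubated with 100 nM protecting opioid in 50 mM Tris-HCl pH 7.5 for 30 min at 37 °C. The disulfide ligand (40 or 80 nM) was then added for 2 min at 37 °C in 2 mL. After four centrifugal washes, 0.25 nM [3H]DAMGO binding was measured. Results are % of untreated control; mean ± SE, three experiments in triplicate.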

[4] = biological target: Mu-type opioid receptor (Bos taurus) (UniProt P79350); assay: Effect of DTT on Wash-Resistant Inhibition of [3H]DAMGO by 10 nM; procedure, shortened: as §1
[5] = biological target: Delta-type opioid receptor (Homo sapiens) (UniProt P41143); assay: Evaluation for the ability of delta opioids to protect the [3H]DAMGO binding site from alkylation; conditions: Bos taurus; procedure, shortened: as §2
Chain of Delta-type opioid receptor (Homo sapiens) (P41143 whole entry): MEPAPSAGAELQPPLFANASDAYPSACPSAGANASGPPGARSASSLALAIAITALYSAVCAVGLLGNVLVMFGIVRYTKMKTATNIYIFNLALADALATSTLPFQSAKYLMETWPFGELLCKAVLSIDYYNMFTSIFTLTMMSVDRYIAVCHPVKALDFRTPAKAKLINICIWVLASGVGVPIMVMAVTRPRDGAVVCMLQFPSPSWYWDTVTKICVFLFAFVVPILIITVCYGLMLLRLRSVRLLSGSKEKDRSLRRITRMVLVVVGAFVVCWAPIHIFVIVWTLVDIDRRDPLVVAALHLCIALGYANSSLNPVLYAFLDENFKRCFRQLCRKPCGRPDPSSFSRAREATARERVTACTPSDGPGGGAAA

[6] = biological target: Kappa-type opioid receptor (Homo sapiens) (UniProt P41145); assay: Evaluation for the ability of kappa opioids to protect the [3H]-DAMGO binding site from alkylation; conditions: Bos taurus; procedure, shortened: as §2
Chain of Kappa-type opioid receptor (Homo sapiens) (P41145 whole entry): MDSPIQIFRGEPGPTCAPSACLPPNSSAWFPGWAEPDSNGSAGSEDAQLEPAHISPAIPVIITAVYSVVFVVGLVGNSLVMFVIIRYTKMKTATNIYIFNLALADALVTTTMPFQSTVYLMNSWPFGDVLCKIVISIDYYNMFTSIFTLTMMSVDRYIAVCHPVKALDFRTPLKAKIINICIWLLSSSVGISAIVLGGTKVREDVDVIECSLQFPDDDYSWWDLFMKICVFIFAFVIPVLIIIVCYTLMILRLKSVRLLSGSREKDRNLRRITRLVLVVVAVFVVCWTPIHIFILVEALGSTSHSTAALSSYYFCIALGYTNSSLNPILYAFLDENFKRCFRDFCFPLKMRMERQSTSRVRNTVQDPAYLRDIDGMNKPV

Chain of Mu-type opioid receptor (Bos taurus) (P79350 whole entry): as the sequence (P79350 whole entry) above

With `CN1CC[C@]23c4c5ccc(O)c4O[C@H]2[C@@H](O)C=C[C@H]3[C@H]1C5` the Activity [1] was 67.
With `C=CCN(CC=C)[C@@H](Cc1ccc(O)cc1)C(=O)NC(C)(C)C(=O)NC(C)(C)C(=O)N[C@@H](Cc1ccccc1)C(=O)N[C@@H](CC(C)C)C(=O)O` ({Tyr(Nα,Nα-allyl2)}-[Aib][Aib]FL-OH) the Activity [1] was 24.
`CN1CC[C@]23c4c5ccc(O)c4O[C@H]2C(=O)CC[C@@]3(NC(=O)CSSCC(=O)N[C@@]23CCC(=O)[C@@H]4Oc6c(O)ccc7c6[C@@]42CCN(C)[C@@H]3C7)[C@H]1C5` showed an IC50 (Mu-type opioid receptor) of 0.4 nM, an inhibition [2] of 50% and an Activity [3] of 25.
Compound `O=C(CSSCC(=O)N[C@@]12CCC(=O)[C@@H]3Oc4c(O)ccc5c4[C@@]31CCN(CC1CC1)[C@@H]2C5)N[C@@]12CCC(=O)[C@@H]3Oc4c(O)ccc5c4[C@@]31CCN(CC1CC1)[C@@H]2C5` has an inhibition [4] of 63%, an IC50 (Mu-type opioid receptor) of 3.29 nM and an Activity [5] of 25. It also gave an Activity [6] of 30.
For `Oc1ccc2c3c1O[C@H]1c4[nH]c5ccccc5c4C[C@@]4(O)[C@@H](C2)N(CC2CC2)CC[C@]314`, the Activity [1] was 25.

Source: ChEMBL document CHEMBL1127738, “14 alpha,14' beta-[Dithiobis[(2-oxo-2,1-ethanediyl)imino]]bis (7,8-dihydromorphinone) and 14 alpha,14' beta-[dithiobis[(2-oxo-2,1- ethanediyl)imino]]bis[7,8-dihydro-N-(cyclopropylmethyl)normorphinone]: chemistry and opioid binding properties” (J Med Chem, 1994)
